# Assay results: ChEMBL document CHEMBL4304756, “Second-Generation Tryptamine Derivatives Potently Sensitize Colistin Resistant Bacteria to Colistin” (ACS Med Chem Lett, 2019)
# Active and inactive are the calls of the source. The calls are words filed in the database; no cut-off is given here.
# Tests used:
# [1] = system: Acinetobacter baumannii; experiment: Potentiation of colistin-induced antibacterial activity against Acinetobacter baumannii 17978 harbouring mcr-1 gene assessed as reduction in colistin MIC at 15 uM incubated for 16 hrs by broth microdilution method; assay type: functional, organism-based
# Summary of the method: (§1)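 For the dose-response, colistin MIC was measured against mcr-1 plasmid-bearing E. coli, K. pneumoniae and A. baumannii while the adjuvant concentration was lowered stepwise (30, 15 μM, down to 5 μM). The aim was to find where the MIC rose above the 2 μg/mL CLSI susceptibility breakpoint.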
# [2] = system: Klebsiella pneumoniae; experiment: Potentiation of colistin-induced antibacterial activity against Klebsiella pneumoniae C3 assessed as reduction in colistin MIC at 10 uM incubated for 16 hrs by broth microdilution method (reference value: 512 ug/ml); assay type: functional; conditions: C3, 16 h
# [3] = system: Acinetobacter baumannii; experiment: Potentiation of colistin-induced antibacterial activity against Acinetobacter baumannii 4106 assessed as reduction in colistin MIC at 7.5 uM incubated for 16 hrs by broth microdilution method (reference value: 1024 ug/ml); assay type: functional; conditions: Acinetobacter baumannii, 4106, 16 h
# Summary of the method: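 Colistin MIC was measured against chromosomally colistin-resistant strains (K. pneumoniae B9, C3; A. baumannii 4106, among four strains) with adjuvant at fixed levels from 20 μM down to 7.5 μM. Fold reduction was reported against colistin alone, with the CLSI breakpoint taken as ≤2 μg/mL.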
# [4] = system: Escherichia coli; experiment: Potentiation of colistin-induced antibacterial activity against Escherichia coli YD626 harbouring mcr-1 gene assessed as reduction in colistin MIC at 5 uM incubated for 16 hrs by broth microdilution method (reference value: 8 ug/ml); assay type: functional; conditions: YD626, 16 h; summary of the method: as §1
# [5] = system: Acinetobacter baumannii; experiment: Potentiation of colistin-induced antibacterial activity against Acinetobacter baumannii 3941 assessed as reduction in colistin MIC at 15 uM incubated for 16 hrs by broth microdilution method (reference value: 512 ug/ml); assay type: functional; conditions: Acinetobacter baumannii, 3941, 16 h
# [6] = system: Klebsiella pneumoniae; experiment: Potentiation of colistin-induced antibacterial activity against Klebsiella pneumoniae 2210291 harbouring mcr-1 gene assessed as reduction in colistin MIC at 5 uM incubated for 16 hrs by broth microdilution method (reference value: 16 ug/ml); assay type: functional; conditions: Klebsiella pneumoniae, 2210291, 16 h; summary of the method: as §1
# [7] = system: Acinetobacter baumannii; experiment: Potentiation of colistin-induced antibacterial activity against Acinetobacter baumannii 4106 assessed as reduction in colistin MIC at 5 uM incubated for 16 hrs by broth microdilution method (reference value: 1024 ug/ml); assay type: functional; conditions: Acinetobacter baumannii, 4106, 16 h
# [8] = system: Acinetobacter baumannii; experiment: Potentiation of colistin-induced antibacterial activity against Acinetobacter baumannii 4106 assessed as reduction in colistin MIC at 10 uM incubated for 16 hrs by broth microdilution method (reference value: 1024 ug/ml); assay type: functional; conditions: Acinetobacter baumannii, 4106, 16 h
# [9] = system: Escherichia coli; experiment: Potentiation of colistin-induced antibacterial activity against Escherichia coli YD626 harbouring mcr-1 gene assessed as colistin MIC at 50 uM incubated for 16 hrs by broth microdilution method (reference value: 8 ug/ml); assay type: functional; conditions: YD626, 16 h
# [10] = system: Escherichia coli; experiment: Potentiation of colistin-induced antibacterial activity against Escherichia coli YD626 assessed as colistin MIC at 50 uM incubated for 16 hrs by broth microdilution method (reference value: 1 ug/ml); assay type: functional; conditions: YD626, 16 h
# [11] = Hemolytic activity in sheep RBC at 200 uM incubated for 1 hr by UV spectrophotometry; assay type: ADME, cell-based, Ovis aries, Erythrocyte; conditions: sheep red blood cells (erythrocytes), read-out: Activity
# Summary of the method: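 Red blood cells exposed to compound at 200 μM, with percent cell lysis recorded.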
# [12] = system: Acinetobacter baumannii; experiment: Potentiation of colistin-induced antibacterial activity against Acinetobacter baumannii 3941 assessed as reduction in colistin MIC at 7.5 uM incubated for 16 hrs by broth microdilution method (reference value: 512 ug/ml); assay type: functional; conditions: Acinetobacter baumannii, 3941, 16 h
smiles,measurement,setting,value
O=C(NCCc1c[nH]c2ccc(Br)cc12)Nc1cc(Cl)c(Br)c(Cl)c1,Activity,[1],Active
same,MIC,[2],1 µg/mL
same,MIC,[3],1 µg/mL
same,MIC,[4],1 µg/mL
same,MIC,[5],4 µg/mL
same,MIC,[6],2 µg/mL
same,MIC,[7],4 µg/mL
same,MIC,[8],1 µg/mL
same,MIC,[9],1 µg/mL
same,MIC,[10],0.25 µg/mL
same,"hemolysis at 1 h, 200 µM",[11],< 2.5%
same,MIC,[12],16 µg/mL
